KCNK3 block – human KCNK3 channel inhibitors, primary screen, CHO cells, FluxOR thallium flux, B-score. Potassium channel subfamily K member 3 (Homo sapiens), O14649. 340,000 tested, 0.84% active. AID 602410, 2012. FluxOR fluorescence; active compounds read low. B-score at 10 µM;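 active = B-score under library mean minus 4 SD, starting fluorescence ratio at most library mean plus 5 SD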;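 note: more negative B-score means stronger inhibition of thallium flux through KCNK3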
Target sequence (O14649 whole entry, looked up): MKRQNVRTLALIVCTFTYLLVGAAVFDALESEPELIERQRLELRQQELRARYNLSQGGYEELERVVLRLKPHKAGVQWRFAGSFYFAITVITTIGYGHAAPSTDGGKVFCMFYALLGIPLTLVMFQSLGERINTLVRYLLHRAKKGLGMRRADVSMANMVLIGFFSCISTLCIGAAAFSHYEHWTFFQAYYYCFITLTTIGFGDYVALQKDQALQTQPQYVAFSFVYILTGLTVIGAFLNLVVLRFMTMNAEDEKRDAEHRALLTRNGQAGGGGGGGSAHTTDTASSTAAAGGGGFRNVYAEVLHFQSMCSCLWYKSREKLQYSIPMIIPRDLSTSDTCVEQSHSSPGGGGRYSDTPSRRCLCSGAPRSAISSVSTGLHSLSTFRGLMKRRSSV
Kir21 inh – inhibitors of mouse Kir2.1 inward-rectifier potassium channel. Inward rectifier potassium channel 2 (Mus musculus), P35561. HEK293-Kir2.1, FluxOR thallium flux fluorescence; active compounds read low. B-score at 10 µM. 310,000 tested, 0.85% active;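 active = fluorescence ratio B-score at or below minus 3 SD of library scores, with starting-brightness B-score within 2 SD, cut at about -4.2 in these data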;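 note: channel flux triggered by added potassium and thallium sulfate stimulus; B-score of peak minus minimum fluorescence over baseline after thallium stimulus; more negative B-score means stronger Kir2.1 block with less thallium influx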
KCNQ1 block – inhibitors of human KCNQ1 channel, primary screen, cell-based, thallium flux, high-throughput; 310,000 tested, 1.3% active; CHO-K1 KCNQ1, FluxOR thallium flux fluorescence; active compounds read high; Potassium voltage-gated channel subfamily KQT member 1 (Homo sapiens), P51787; B-score at 10 µM;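 active = compounds whose thallium flux B-score, printed positive for inhibition, exceeds three library SD while starting fluorescence stays within three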;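 note: channel opened by potassium depolarization with thallium stimulus after 20 min compound exposure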
KCNQ1 act – potentiators or activators of KCNQ1 channel, primary screen, cell-based, thallium flux, high-throughput; CHO-K1 KCNQ1, thallium flux FluxOR fluorescence; active compounds read high; B-score at 10 µM; 310,000 tested, 0.35% active;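 active = fluorescence ratio B-score, a plate-corrected score, at least three library SD, with initial intensity B-score within 5 SD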
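Assay system: stable KCNQ1 CHO-K1 line; medium: assay buffer, equal DMSO in all wells; timing: 90 min dye loading and 20 min compound exposure, both at room temperature; technique: kinetic FluxOR thallium fluorescence, 10-s 1-Hz baseline, 110-s post-stimulus read; read-out basis: B score of baseline-normalized fluorescence ratio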
hERG rescue – hERG rescue from dofetilide block, primary screen, cell-based, CHO-hERG, FluxOR thallium flux, dofetilide IC70; AID 1511, 2009; 310,000 tested, 0.51% active; Voltage-gated inwardly rectifying potassium channel KCNH2 (Homo sapiens), Q12809; dofetilide IC70 present; activation (rescue from dofetilide block), less the hit threshold, % at 10 µM;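 active = activation above the mean of controls blocked by dofetilide plus 5 SD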;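 note: thallium influx through hERG after potassium depolarization seen as dye fluorescence rise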
KCNK9 inh – KCNK9 potassium channel inhibitors, primary screen, HEK293 cells, thallium flux | Potassium channel subfamily K member 9 (Homo sapiens), Q9NPC2 | FluxOR thallium flux fluorescence; active compounds read low | B-score at 10 µM | 310,000 tested, 1.2% active;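 active = ratio B-score over 3 SD below the library mean, with starting fluorescence within 5 SD of its mean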;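 note: negative B-score means less thallium flux so channel inhibition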
KCNK9 block conf – KCNK9 potassium channel inhibitors, confirmation, HEK293 cells, thallium flux, duplicate; inhibition, % at 10 µM; AID 492992, 2010; shares compounds with KCNK9 inh; FluxOR thallium flux fluorescence; 4,900 tested, 43% active;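 active = thallium signal inhibited by more than 5 SD of the compound-free buffer control wells, on both duplicate plates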;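 note: 0% = assay buffer control wells without compound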
Kir2-1 spec – mouse Kir2.1 channel inhibition, confirmation, selectivity assay for KCNK9 modulator project, cell-based, HEK293, thallium flux; shares compounds with KCNK9 inh; AID 492993, 2010; 4,900 tested, 4% active; inhibition, % at 10 µM; Kir2.1 cells, FluxOR thallium flux fluorescence;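 active = thallium signal drop more than 5 SD beyond the mean of the no-compound control wells, seen in both duplicate plates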;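 note: signal is fluorescence rise after thallium addition divided by baseline fluorescence; plate controls were assay buffer only for no effect and full block by chlorpromazine control for full effect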
KCNK9 uninduced – thallium flux in non-induced HEK293 cells, confirmation, counter-screen for KCNK9 inhibitor project, cell-based, second counter screen, non-induced KCNK9-HEK293; shares compounds with KCNK9 inh; FluxOR thallium flux; inhibition, % at 10 µM; 4,900 tested, 40% active; AID 492997, 2010;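 active = thallium signal drop beyond 5 SD of the untreated control mean, on both duplicate plates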;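 note: plate controls were buffer only IC0 wells for no effect and SID17386958 at its maximal inhibitory level for full effect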
Numbers without * were called inactive; i = inactive; . = no result given. The list is not random: actives were taken first. Their share in the collection is about 3.8%.

SMILES | KCNK3 block | Kir21 inh | KCNQ1 block | KCNQ1 act | hERG rescue | KCNK9 inh | KCNK9 block conf | Kir2-1 spec | KCNK9 uninduced
COc1ccc(NC(=O)C2CCN(S(C)(=O)=O)CC2)cc1 | i | -0.02 | i | i | -9 | i | . | . | .
COc1ccccc1C(CC(=O)c1ccccc1)CC(=O)c1ccccc1 | i | 0.18 | i | i | -11 | -8.6* | 30%* | i | 31%*
CCN1/C(=C/c2sc(-c3ccccc3C)c[n+]2C)Sc2ccccc21 | -10* | -7.6* | 11* | i | -52 | -13* | 69%* | 64%* | 28%*
COc1ccc(C)cc1Cn1nnc2ccccc21 | i | -0.32 | i | i | -3 | i | . | . | .
O=S(=O)(c1ccccc1Oc1ccc(Cl)cc1Cl)N1CCCCC1 | i | 0.49 | i | i | -8 | -9.9* | 45%* | i | i
CCCCCCn1nc(C(=O)Nc2nc3c(s2)CCCC3)c2ccccc2c1=O | i | 0.73 | i | i | -8 | -13* | 58%* | i | i
CCCOc1ccc(-c2nnn(CC(=O)Nc3cccc(C(=O)OC)c3)n2)cc1 | i | -1.6 | i | i | -3 | i | . | . | .
O=C(O)c1ccc(-c2nc(-c3cccc(C(F)(F)F)c3)cs2)cc1 | i | 1.1 | i | i | -14 | i | i | i | i
COCCn1c(C(C)C)nc2oc3ccccc3c(=O)c2c1=O | i | 0.33 | i | i | -3 | i | . | . | .
Cc1noc(C)c1COc1cccc(C(=O)Nc2ccc3c(c2)OCO3)c1 | i | 0 | i | i | -8 | i | . | . | .
COc1ccccc1N1C(C)=CC(=C(C#N)c2nc3ccccc3s2)C=C1C | i | -3.5 | i | i | -10 | -8.4* | 37%* | i | 70%*
O=C(CSc1ccc(Cl)cc1)N1CCN(c2ccc([N+](=O)[O-])cc2Cl)CC1 | i | -0.67 | i | i | -9 | i | . | . | .
CCN(CC)CCNC(=S)Nc1ccc2nc(N3CCCC3)cc(C)c2c1 | i | 0.24 | i | i | -6 | -9.4* | i | i | i
CCCCOC(=O)c1ccc(N/C(=N\S(=O)(=O)c2ccccc2)c2ccccc2)cc1 | i | 0.86 | i | i | -8 | -12* | 52%* | i | 37%*
Cc1ccc(Sc2nc(-c3ccccc3)nnc2C(F)(F)F)cc1 | i | 1.2 | i | i | -11 | i | i | i | i
O=C(CSc1nnc(-c2ccncc2)n1Cc1ccco1)Nc1ccccc1Cl | i | -2.7 | i | i | -15 | i | . | . | .
O=C1CCC(C(=O)OC(C(=O)Nc2cc(Cl)cc(Cl)c2)c2ccccc2)=NN1 (configuration not stated) | i | . | . | . | . | . | . | . | .
NC(=O)C1CCN(CC(=O)N2N=CCC2c2ccccc2)CC1 (configuration not stated) | i | -0.32 | i | i | -7 | -8.9* | i | i | i
Cc1ccc(CN(C)C(=O)c2cccc(S(=O)(=O)N3CCN(Cc4ccccc4)CC3)c2)o1 | i | -0.79 | i | i | -13 | i | i | i | 28%*
Cc1cccc(-n2c(=S)[nH]c3sc4c(c3c2=O)CCc2ccccc2-4)c1 | i | 0.82 | i | 8* | 3 | i | i | i | i
CCC(C)(C)n1nnnc1C(c1cc2ccc(C)cc2[nH]c1=O)N(Cc1cccnc1)Cc1ccco1 (configuration not stated) | i | 0.16 | i | i | -1 | i | . | . | .
CCCCn1c(SCc2nc3ccccc3s2)nc2ccccc2c1=O | i | 0.04 | i | i | -8 | -12* | 68%* | i | 40%*
O=C(NC1CCCCC1)Nn1c(-c2ccccc2)nc2ccccc2c1=O | i | 0.35 | i | i | -7 | i | . | . | .
C(#Cc1ccccc1)CN1CCN(c2ccccn2)CC1 | i | 3.8 | i | i | -5 | i | i | i | i
CC(C)Oc1ccc2ccccc2c1CNC[C@H]1O[C@@H](n2cnc(C(N)=O)n2)[C@H](O)[C@@H]1O | i | . | . | . | . | . | . | . | .
SMILES | KCNK3 block | Kir21 inh | KCNQ1 block | KCNQ1 act | hERG rescue | KCNK9 inh | KCNK9 block conf | Kir2-1 spec | KCNK9 uninduced
CC1=NN(c2ccccc2)C(=O)/C1=C/c1ccc(-c2ccc(C)c(C(=O)O)c2)o1 | i | -0.1 | i | i | 16* | i | i | i | i
C=CCC(NCc1ccco1)c1ccc(OC)cc1OC (configuration not stated) | . | -1.1 | i | i | -4 | i | . | . | .
Cc1nnc(N(C)C(=O)c2ccc3c(c2)OCO3)s1 | i | 1.9 | i | i | -7 | i | . | . | .
Clc1ccc(Cn2nc(-c3ccccc3)nc2-c2ccccc2)cc1 | i | -0.51 | i | i | -6 | -12* | 58%* | i | 54%*
CN(c1ccc(OCC(=O)NCCc2ccccc2)cc1)S(=O)(=O)c1ccc(Cl)cc1 | i | -1.1 | i | i | -11 | i | . | . | .
COc1cccc(OC)c1C(=O)Nc1cccc(NC(=O)c2cccs2)c1 | i | 0.04 | i | i | -10 | -11* | 50%* | i | 28%*
CSc1nc(NCc2ccco2)c2ccccc2n1 | i | 2 | i | i | -4 | i | . | . | .
CSc1ccccc1OCc1cc(C(=O)N2CCc3sccc3C2)no1 | i | -0.85 | i | i | -7 | i | i | i | i
Cc1sc2nc(CSCC(=O)N3CC(C)OC(C)C3)[nH]c(=O)c2c1C (configuration not stated) | i | . | . | . | . | . | . | . | .

Assay outcomes (PubChem)
